Reference: ChEMBL document CHEMBL1129351, “Hypoxia-selective antitumor agents. 14. Synthesis and hypoxic cell cytotoxicity of regioisomers of the hypoxia-selective cytotoxin 5-[N,N-bis(2-chloroethyl)amino]-2,4-dinitrobenzamide” (J Med Chem, 1996)

Key:
CHO-AA8 [1] = test: Compound was tested for the concentration required to reduce cell survival under hypoxic conditions, using the cell line AA8 in the clonogenic assay.; assay type: functional, Cricetulus griseus
How it was run: (§1)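 Clonogenic assay on early-plateau Chinese hamster cells, grown in spinner flasks (AA8 to 10⁶/mL, UV4 to 6 × 10⁵/mL) and resuspended in fresh medium. Stirred 10 mL suspensions at 10⁶/mL were exposed to drug for 1 h under continuous 5% CO₂ in N₂; cells and drug solutions were pre-equilibrated under gas for 1 h. C₁₀ = concentration (µM) giving 10% survival relative to controls.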

CHO-AA8 [2] = test: Inhibition of growth under aerobic conditions in AA8 cells; assay type: functional, cell-based; conditions: Cricetulus griseus
How it was run: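 Growth-inhibition microassay: AA8 cells, 200 per well, were grown 24 h, then exposed aerobically to drug in RMEM with 5% fetal bovine serum for 18 h and washed three times. After a further 78 h they were stained with methylene blue. IC₅₀ = concentration giving 50% growth inhibition relative to controls; means ± SEM, values without SEM from a single determination.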

UV4 = test: Compound was tested for the concentration required to reduce cell survival under hypoxic conditions, using the cell line UV4 in the clonogenic assay.; assay type: functional, Cricetulus griseus; how it was run: as §1
[3] = Potency in clonogenic assay, defined by hypersensitivity factor calculated for UV4 cells versus AA8 cells [IC50(AA8)/IC50(UV4)]; assay type: functional, Cricetulus griseus
[4] = The ratio of C10 values in air and N2 using AA8 cell line.; assay type: functional, CHO-AA8
How it was run: (§2)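 Stirred early-plateau suspensions (10⁶/mL) of AA8 or UV4 cells were exposed to drug for 1 h under continuous gassing with 5% CO₂ in air or in N₂, after 1 h pre-equilibration, and then plated for clonogenic survival. C₁₀ (10% survival) was found for each gas phase and the ratio C₁₀(air)/C₁₀(N₂) reported.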

[5] = The ratio of C10 values in air and N2 using UV4 cell line.; assay type: functional; how it was run: as §2
[6] = Potency in clonogenic assay defined by Hypersensitivity factor calculated for AA8 cells versus EMT6 cells [IC50(AA8)/IC50 (EMT6)]; assay type: functional
How it was run: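 Aerobic growth-inhibition microassay run in parallel on AA8 (200/well), UV4 (300/well) and murine mammary EMT6 (75/well) cells. After 24 h growth, cells were given 18 h drug exposure in RMEM/5% FBS, washed, grown a further 78 h, and stained with methylene blue. The hypersensitivity factor is IC₅₀(AA8)/IC₅₀(named line), reported as intraexperiment means ± SEM.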

CHO-AA8 [7] = test: Inhibitory activity against AA8 cell growth in aerobic condition after 4 hr of exposure; assay type: functional, cell-based; conditions: Cricetulus griseus, CHO-AA8, 4 h

CN(C)CCNC(=O)c1c([N+](=O)[O-])ccc(N(CCCl)CCCl)c1[N+](=O)[O-]
C10 (CHO-AA8 [1]): 2200 µM | IC50 (CHO-AA8 [2]): 426 µM | C10 (UV4): 2200 µM | Hypersensitivity factor [3]: 2.7 | Ratio [4]: 2.2 | Ratio [5]: 116 | Hypersensitivity factor [6]: 3

NC(=O)c1cc([N+](=O)[O-])cc([N+](=O)[O-])c1N(CCCl)CCCl
IC50 (CHO-AA8 [2]): 73 µM | Hypersensitivity factor [3]: 4.3 | Hypersensitivity factor [6]: 0.7

NC(=O)c1c([N+](=O)[O-])ccc(N(CCCl)CCCl)c1[N+](=O)[O-]
IC50 (CHO-AA8 [2]): > 244 µM | Hypersensitivity factor [3]: >2.6

O=C(NCC(O)CO)c1cc(N(CCCl)CCCl)c([N+](=O)[O-])cc1[N+](=O)[O-] (stereo unspecified)
C10 (UV4): 3600 µM | Hypersensitivity factor [3]: 3.4 | Ratio [5]: 8.6 | Hypersensitivity factor [6]: 2.3

NC(=O)c1cc(N(CCCl)CCCl)c([N+](=O)[O-])cc1[N+](=O)[O-]
C10 (UV4): 3400 µM | Hypersensitivity factor [3]: 6.4 | Ratio [5]: 42 | Hypersensitivity factor [6]: 1.1

O=C(NCC(O)CO)c1cc([N+](=O)[O-])cc([N+](=O)[O-])c1N(CCCl)CCCl (stereo unspecified)
IC50 (CHO-AA8 [2]): 500 µM | Hypersensitivity factor [3]: 4.9 | Hypersensitivity factor [6]: 1.8

NC(=O)c1cc([N+](=O)[O-])c(N(CCCl)CCCl)cc1[N+](=O)[O-]
IC50 (CHO-AA8 [2]): 11 µM | Hypersensitivity factor [3]: 2.8 | Hypersensitivity factor [6]: 1.9

CN(C)CCNC(=O)c1cc([N+](=O)[O-])cc([N+](=O)[O-])c1N(CCCl)CCCl
IC50 (CHO-AA8 [2]): 150 µM | C10 (UV4): 1100 µM | Hypersensitivity factor [3]: 13 | Ratio [4]: >2.35 | Ratio [5]: 68 | Hypersensitivity factor [6]: 2.5

CN(C)CCNC(=O)c1cc(N(CCCl)CCCl)c([N+](=O)[O-])cc1[N+](=O)[O-]
C10 (CHO-AA8 [1]): 1300 µM | C10 (UV4): 400 µM | Hypersensitivity factor [3]: 3.1 | Ratio [4]: 3.1 | Ratio [5]: 44 | Hypersensitivity factor [6]: 6.7

O=C(NCC(O)CO)c1c([N+](=O)[O-])ccc(N(CCCl)CCCl)c1[N+](=O)[O-] (stereo unspecified)
IC50 (CHO-AA8 [2]): 652 µM | Hypersensitivity factor [3]: 2.7 | Hypersensitivity factor [6]: 1.7

CN(C)CCNC(=O)c1cc([N+](=O)[O-])c(N(CCCl)CCCl)c([N+](=O)[O-])c1
C10 (CHO-AA8 [1]): 270 µM | IC50 (CHO-AA8 [2]): 62 µM | C10 (UV4): 250 µM | Hypersensitivity factor [3]: 1.8 | Ratio [4]: 0.96 | Ratio [5]: 1.04 | Hypersensitivity factor [6]: 2.1

CN(C)CCNC(=O)c1ccc(N(CCCl)CCCl)c([N+](=O)[O-])c1[N+](=O)[O-]
C10 (CHO-AA8 [1]): 140 µM | IC50 (CHO-AA8 [2]): 13 µM | C10 (UV4): 160 µM | Hypersensitivity factor [3]: 1 | Ratio [4]: 0.82 | Ratio [5]: 4 | Hypersensitivity factor [6]: 1.2

CN(C)CCNC(=O)c1cc([N+](=O)[O-])c(N(CCCl)CCCl)cc1[N+](=O)[O-]
C10 (CHO-AA8 [1]): 120 µM | IC50 (CHO-AA8 [2]): 12 µM | C10 (UV4): 12 µM | Hypersensitivity factor [3]: 13 | Ratio [4]: 3.2 | Ratio [5]: 7.5 | Hypersensitivity factor [6]: 5.8

NC(=O)c1cc([N+](=O)[O-])c(N(CCCl)CCCl)c([N+](=O)[O-])c1
IC50 (CHO-AA8 [2]): 97 µM | Hypersensitivity factor [3]: 1.5 | Hypersensitivity factor [6]: 1.3

CN(C)CCNC(=O)c1cc([N+](=O)[O-])c([N+](=O)[O-])cc1N(CCCl)CCCl
C10 (CHO-AA8 [1]): 44 µM | IC50 (CHO-AA8 [2]): 4 µM | C10 (UV4): 18 µM | Hypersensitivity factor [3]: 1.4 | Ratio [4]: 0.098 | Ratio [5]: 1.8 | Hypersensitivity factor [6]: 3

O=C(NCC(O)CO)c1cc([N+](=O)[O-])c(N(CCCl)CCCl)c([N+](=O)[O-])c1 (stereo unspecified)
IC50 (CHO-AA8 [2]): 320 µM | Hypersensitivity factor [3]: 0.9 | Hypersensitivity factor [6]: 2.3

NC(=O)c1cc([N+](=O)[O-])c([N+](=O)[O-])cc1N(CCCl)CCCl
IC50 (CHO-AA8 [2]): 1.6 µM | Hypersensitivity factor [3]: 0.88 | Hypersensitivity factor [6]: 0.43

NC(=O)c1cc(N(CCCl)CCCl)c(NO)cc1[N+](=O)[O-]
IC50 (CHO-AA8 [7]): 180 µM

NC(=O)c1ccc(N(CCCl)CCCl)c([N+](=O)[O-])c1[N+](=O)[O-]
IC50 (CHO-AA8 [2]): 20 µM | Hypersensitivity factor [3]: 1 | Hypersensitivity factor [6]: 3.1

O=C(NCC(O)CO)c1cc([N+](=O)[O-])c(N(CCCl)CCCl)cc1[N+](=O)[O-] (stereo unspecified)
IC50 (CHO-AA8 [2]): 81 µM | Hypersensitivity factor [3]: 12 | Hypersensitivity factor [6]: 3.5

O=C(NCC(O)CO)c1ccc(N(CCCl)CCCl)c([N+](=O)[O-])c1[N+](=O)[O-] (stereo unspecified)
IC50 (CHO-AA8 [2]): 108 µM | Hypersensitivity factor [3]: 2.3 | Hypersensitivity factor [6]: 3

O=C(NCC(O)CO)c1cc([N+](=O)[O-])c([N+](=O)[O-])cc1N(CCCl)CCCl (stereo unspecified)
IC50 (CHO-AA8 [2]): 73 µM | Hypersensitivity factor [3]: 1.5 | Hypersensitivity factor [6]: 1.9
